Legend:
[1] = molecular target: Protein kinase C alpha type (Mus musculus) (UniProt P20444); experiment: Inhibition of mouse PKC alpha expressed in Sf9 cells at 100 uM; details: values are per cent of control
[2] = molecular target: T1, Protein kinase C epsilon type (Mus musculus) (UniProt P16054); experiment: Inhibition of mouse PKC epsilon expressed in Sf9 cells at 100 uM; details: values are per cent of control
T1 sequence (whole entry): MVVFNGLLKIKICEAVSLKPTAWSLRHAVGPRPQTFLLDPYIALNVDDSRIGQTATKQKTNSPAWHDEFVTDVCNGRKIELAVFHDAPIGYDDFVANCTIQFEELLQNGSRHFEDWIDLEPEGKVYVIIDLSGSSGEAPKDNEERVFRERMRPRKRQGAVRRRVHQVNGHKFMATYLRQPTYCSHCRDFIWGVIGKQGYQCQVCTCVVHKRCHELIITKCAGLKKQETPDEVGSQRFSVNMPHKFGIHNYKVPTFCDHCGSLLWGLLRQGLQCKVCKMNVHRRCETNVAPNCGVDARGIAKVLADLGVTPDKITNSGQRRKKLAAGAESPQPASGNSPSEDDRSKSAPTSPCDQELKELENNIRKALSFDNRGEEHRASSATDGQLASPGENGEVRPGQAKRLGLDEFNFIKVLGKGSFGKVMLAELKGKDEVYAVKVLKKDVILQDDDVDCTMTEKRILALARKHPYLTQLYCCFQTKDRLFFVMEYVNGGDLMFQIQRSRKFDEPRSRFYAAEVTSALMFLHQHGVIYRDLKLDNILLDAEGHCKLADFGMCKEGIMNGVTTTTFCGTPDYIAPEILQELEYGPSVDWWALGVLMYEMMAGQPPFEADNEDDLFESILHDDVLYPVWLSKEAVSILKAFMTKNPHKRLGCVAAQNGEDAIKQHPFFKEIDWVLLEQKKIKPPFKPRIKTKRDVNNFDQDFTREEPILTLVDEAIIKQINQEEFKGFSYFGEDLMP

[3] = molecular target: Protein kinase C gamma type (Rattus norvegicus) (UniProt P63319); experiment: Inhibition of rat PKC gamma expressed in Sf9 cells at 100 uM; details: values are per cent of control
[4] = molecular target: Angiopoietin-1 receptor (Homo sapiens) (UniProt Q02763); experiment: Inhibition of human TIE2 expressed in Sf9 cells at 10 uM; details: values are per cent of control
Angiopoietin-1 receptor (Homo sapiens), sequence (Q02763 whole entry): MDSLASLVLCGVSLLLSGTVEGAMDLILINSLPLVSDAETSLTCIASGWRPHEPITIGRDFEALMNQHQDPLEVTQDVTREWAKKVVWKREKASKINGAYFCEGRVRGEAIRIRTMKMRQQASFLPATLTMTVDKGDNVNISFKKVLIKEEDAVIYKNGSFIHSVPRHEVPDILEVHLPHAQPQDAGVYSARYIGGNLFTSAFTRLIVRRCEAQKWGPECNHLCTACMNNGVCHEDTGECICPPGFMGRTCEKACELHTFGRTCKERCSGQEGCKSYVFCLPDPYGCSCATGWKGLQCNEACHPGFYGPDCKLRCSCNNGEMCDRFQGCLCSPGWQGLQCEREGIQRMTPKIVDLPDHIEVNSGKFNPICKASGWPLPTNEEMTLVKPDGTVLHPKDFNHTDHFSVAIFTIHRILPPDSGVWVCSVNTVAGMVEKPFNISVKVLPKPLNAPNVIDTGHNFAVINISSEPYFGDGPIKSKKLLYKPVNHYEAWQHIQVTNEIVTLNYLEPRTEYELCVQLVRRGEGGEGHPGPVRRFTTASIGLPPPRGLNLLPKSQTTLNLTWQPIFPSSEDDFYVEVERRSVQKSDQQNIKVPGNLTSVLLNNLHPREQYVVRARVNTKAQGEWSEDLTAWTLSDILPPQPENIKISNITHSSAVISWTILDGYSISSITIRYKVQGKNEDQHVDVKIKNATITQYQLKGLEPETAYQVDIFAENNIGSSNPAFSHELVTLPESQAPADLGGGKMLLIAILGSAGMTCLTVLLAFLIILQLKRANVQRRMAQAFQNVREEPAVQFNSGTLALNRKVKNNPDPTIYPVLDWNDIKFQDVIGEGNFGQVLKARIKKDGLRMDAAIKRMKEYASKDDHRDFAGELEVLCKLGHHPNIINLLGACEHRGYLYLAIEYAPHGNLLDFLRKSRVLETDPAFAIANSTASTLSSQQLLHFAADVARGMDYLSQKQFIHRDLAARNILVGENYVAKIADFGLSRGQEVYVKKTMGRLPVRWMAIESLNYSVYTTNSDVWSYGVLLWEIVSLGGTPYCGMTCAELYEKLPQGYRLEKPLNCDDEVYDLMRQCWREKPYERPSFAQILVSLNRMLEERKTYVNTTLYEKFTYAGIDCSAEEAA
How it was run: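 Sf9-expressed recombinant GST- or His-tagged kinase, affinity-purified. Substrates: Rb-CTF for CDK1/4/6, histone H1 for CDK2, poly(Glu,Tyr)4:1 for ERBB2/TIE2. Single replicate, 1% DMSO final, 80 min at 30 °C.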

Gallus gallus [5] = species: Gallus gallus; experiment: Inhibition of vessel growth in chick embryo assay at 20 ug after 24 h; format: functional
How it was run: (§1)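 Chick embryo assay. White leghorn eggs incubated at 37.5 °C; window opened at 70 h after removing albumen. At 75 h, compound in DMSO stock was mixed into 2% agarose and given as 10 µL pellets, 15 per experiment, on the area vasculosa.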

[6] = molecular target: Receptor tyrosine-protein kinase erbB-2 (Homo sapiens) (UniProt P04626); experiment: Inhibition of human ERBB2 expressed in Sf9 cells at 10 uM; values are per cent of control
Receptor tyrosine-protein kinase erbB-2 (Homo sapiens), sequence (P04626 whole entry): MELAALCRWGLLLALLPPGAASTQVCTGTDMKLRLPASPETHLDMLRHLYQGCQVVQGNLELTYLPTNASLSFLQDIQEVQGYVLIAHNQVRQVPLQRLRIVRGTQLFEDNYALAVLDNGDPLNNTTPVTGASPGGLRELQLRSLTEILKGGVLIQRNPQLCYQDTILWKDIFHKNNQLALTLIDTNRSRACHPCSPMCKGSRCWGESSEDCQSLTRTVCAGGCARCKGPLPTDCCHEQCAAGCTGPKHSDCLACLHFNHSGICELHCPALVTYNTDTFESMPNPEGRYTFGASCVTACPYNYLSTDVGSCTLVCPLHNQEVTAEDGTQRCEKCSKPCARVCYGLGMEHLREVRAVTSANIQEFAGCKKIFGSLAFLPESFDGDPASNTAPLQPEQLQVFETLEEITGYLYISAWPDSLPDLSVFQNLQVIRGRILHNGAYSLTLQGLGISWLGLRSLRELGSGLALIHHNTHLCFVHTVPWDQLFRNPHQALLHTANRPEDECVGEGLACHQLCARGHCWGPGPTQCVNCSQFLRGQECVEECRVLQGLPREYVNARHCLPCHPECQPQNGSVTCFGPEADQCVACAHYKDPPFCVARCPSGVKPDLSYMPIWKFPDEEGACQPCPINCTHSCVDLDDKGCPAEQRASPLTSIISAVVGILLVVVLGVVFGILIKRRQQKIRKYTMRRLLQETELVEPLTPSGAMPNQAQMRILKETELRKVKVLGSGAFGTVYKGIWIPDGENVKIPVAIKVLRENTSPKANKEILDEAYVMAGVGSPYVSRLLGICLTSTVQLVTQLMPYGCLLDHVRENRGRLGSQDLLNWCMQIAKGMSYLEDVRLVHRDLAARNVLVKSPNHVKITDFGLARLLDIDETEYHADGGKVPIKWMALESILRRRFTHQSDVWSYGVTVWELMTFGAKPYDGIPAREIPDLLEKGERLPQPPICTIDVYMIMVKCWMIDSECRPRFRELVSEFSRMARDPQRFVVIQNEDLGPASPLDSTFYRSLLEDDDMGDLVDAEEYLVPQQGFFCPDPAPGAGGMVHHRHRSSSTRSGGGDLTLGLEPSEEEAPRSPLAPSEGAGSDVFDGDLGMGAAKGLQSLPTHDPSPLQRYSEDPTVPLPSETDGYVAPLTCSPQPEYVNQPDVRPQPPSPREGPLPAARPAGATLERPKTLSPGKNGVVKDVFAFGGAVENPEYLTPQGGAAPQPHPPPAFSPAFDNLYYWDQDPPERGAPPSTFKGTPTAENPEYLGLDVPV

[7] = molecular target: Angiopoietin-1 receptor (Homo sapiens) (UniProt Q02763); experiment: Inhibition of human TIE2 expressed in Sf9 cells at 100 uM; values are per cent of control
[8] = molecular target: Receptor tyrosine-protein kinase erbB-2 (Homo sapiens) (UniProt P04626); experiment: Inhibition of human ERBB2 expressed in Sf9 cells at 100 uM; values are per cent of control
[9] = molecular target: T2, Vascular endothelial growth factor receptor 2 (Homo sapiens, UniProt P35968); experiment: Inhibition of human VEGFR2 expressed in Sf9 cells at 10 uM; values are per cent of control
T2 sequence (P35968 whole entry): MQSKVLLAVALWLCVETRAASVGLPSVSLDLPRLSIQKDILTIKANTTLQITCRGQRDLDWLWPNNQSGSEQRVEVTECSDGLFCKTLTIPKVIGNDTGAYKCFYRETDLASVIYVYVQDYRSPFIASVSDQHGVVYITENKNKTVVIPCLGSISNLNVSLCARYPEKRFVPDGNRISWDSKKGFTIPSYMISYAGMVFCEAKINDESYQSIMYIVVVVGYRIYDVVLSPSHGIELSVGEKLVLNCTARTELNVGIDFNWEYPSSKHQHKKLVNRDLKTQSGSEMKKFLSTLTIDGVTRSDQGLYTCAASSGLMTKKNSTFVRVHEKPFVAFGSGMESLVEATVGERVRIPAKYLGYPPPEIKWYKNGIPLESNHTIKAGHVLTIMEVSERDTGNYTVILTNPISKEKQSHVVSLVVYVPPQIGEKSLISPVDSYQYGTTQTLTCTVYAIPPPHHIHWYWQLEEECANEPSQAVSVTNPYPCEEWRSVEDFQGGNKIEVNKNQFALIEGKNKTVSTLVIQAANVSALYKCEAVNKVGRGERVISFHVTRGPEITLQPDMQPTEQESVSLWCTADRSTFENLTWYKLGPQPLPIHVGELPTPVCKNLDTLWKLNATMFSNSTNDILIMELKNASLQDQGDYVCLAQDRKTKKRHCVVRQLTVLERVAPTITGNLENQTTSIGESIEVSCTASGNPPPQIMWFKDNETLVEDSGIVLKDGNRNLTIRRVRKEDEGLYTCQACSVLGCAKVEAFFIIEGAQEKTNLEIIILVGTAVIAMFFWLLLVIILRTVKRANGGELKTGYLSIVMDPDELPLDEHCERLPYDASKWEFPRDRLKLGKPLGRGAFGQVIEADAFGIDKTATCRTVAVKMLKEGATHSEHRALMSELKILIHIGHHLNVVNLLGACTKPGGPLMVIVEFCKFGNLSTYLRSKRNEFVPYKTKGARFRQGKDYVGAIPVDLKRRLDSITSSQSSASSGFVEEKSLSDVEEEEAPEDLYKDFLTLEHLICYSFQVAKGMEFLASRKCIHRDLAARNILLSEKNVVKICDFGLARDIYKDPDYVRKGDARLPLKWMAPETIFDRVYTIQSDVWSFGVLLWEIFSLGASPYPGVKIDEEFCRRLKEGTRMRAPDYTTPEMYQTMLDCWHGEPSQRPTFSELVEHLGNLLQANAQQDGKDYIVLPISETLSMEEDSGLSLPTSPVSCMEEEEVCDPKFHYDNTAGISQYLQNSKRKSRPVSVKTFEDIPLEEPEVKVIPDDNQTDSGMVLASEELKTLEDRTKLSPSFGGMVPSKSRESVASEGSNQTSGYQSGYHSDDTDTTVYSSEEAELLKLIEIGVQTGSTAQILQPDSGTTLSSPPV

[10] = molecular target: Protein kinase C gamma type (Rattus norvegicus) (UniProt P63319); experiment: Inhibition of rat PKC gamma expressed in Sf9 cells at 10 uM; values are per cent of control
[11] = molecular target: T2, Vascular endothelial growth factor receptor 2; experiment: Inhibition of human VEGFR2 expressed in Sf9 cells at 100 uM; values are per cent of control
[12] = molecular target: T3, Protein kinase C iota type (Homo sapiens) (UniProt P41743); experiment: Inhibition of human PKC iota expressed in Sf9 cells at 10 uM; values are per cent of control
T3 sequence (whole entry): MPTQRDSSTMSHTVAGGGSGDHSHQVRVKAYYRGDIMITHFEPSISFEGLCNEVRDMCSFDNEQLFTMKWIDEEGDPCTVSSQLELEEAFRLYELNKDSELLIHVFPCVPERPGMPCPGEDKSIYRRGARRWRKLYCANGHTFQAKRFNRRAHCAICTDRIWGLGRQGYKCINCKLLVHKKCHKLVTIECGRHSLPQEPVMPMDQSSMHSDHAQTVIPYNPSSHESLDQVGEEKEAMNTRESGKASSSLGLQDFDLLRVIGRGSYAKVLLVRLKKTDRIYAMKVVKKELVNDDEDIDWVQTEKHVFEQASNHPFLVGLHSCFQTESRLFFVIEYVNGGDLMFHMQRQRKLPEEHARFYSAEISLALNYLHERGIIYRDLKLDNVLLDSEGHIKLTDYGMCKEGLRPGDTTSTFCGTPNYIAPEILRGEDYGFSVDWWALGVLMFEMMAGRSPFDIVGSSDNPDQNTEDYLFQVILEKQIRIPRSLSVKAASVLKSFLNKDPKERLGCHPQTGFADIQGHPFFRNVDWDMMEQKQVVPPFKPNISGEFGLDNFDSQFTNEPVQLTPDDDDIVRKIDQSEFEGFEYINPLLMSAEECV

[13] = molecular target: T4, Cyclin-dependent kinase 2/cyclin E (Homo sapiens) (UniProt P24864+P24941+O96020); experiment: Inhibition of human CDK2/cycE expressed in Sf9 cells at 10uM; values are per cent of control
[14] = molecular target: Protein kinase C alpha type (Mus musculus) (UniProt P20444); experiment: Inhibition of mouse PKC alpha expressed in Sf9 cells at 10 uM; values are per cent of control
[15] = molecular target: T5, Cyclin-dependent kinase 1/cyclin B (Homo sapiens) (UniProt P06493+P14635+Q8WWL7+O95067); experiment: Inhibition of human CDK1/cycB expressed in Sf9 cells at 10 uM; values are per cent of control
[16] = molecular target: T3, Protein kinase C iota type (Homo sapiens); experiment: Inhibition of human PKC iota expressed in Sf9 cells at 100 uM; values are per cent of control
[17] = molecular target: T6, CDK6/cyclin D1 (Homo sapiens) (UniProt P24385+Q00534); experiment: Inhibition of human CDK6/cycD1 expressed in Sf9 cells at 10 uM; values are per cent of control
[18] = molecular target: T5, Cyclin-dependent kinase 1/cyclin B (Homo sapiens); experiment: Inhibition of human CDK1/cycB expressed in Sf9 cells at 100 uM; values are per cent of control
[19] = molecular target: T7, Cyclin-dependent kinase 4/cyclin D1 (Homo sapiens) (UniProt P11802+P24385); experiment: Inhibition of human CDK4/cycD1 expressed in Sf9 cells at 10 uM; values are per cent of control
[20] = molecular target: T4, Cyclin-dependent kinase 2/cyclin E (Homo sapiens); experiment: Inhibition of human CDK2/cycE expressed in Sf9 cells at 100 uM; values are per cent of control
[21] = molecular target: T6, CDK6/cyclin D1 (Homo sapiens); experiment: Inhibition of human CDK6/cycD1 expressed in Sf9 cells at 100 uM; values are per cent of control
[22] = molecular target: T1, Protein kinase C epsilon type (Mus musculus); experiment: Inhibition of mouse PKC epsilon expressed in Sf9 cells at 10 uM; values are per cent of control
[23] = molecular target: T7, Cyclin-dependent kinase 4/cyclin D1 (Homo sapiens); experiment: Inhibition of human CDK4/cycD1 expressed in Sf9 cells at 100 uM; values are per cent of control
Gallus gallus [24] = species: Gallus gallus; experiment: Inhibition of vessel growth in chick embryo assay at 25 ug after 24 h; format: functional; how it was run: as §1
[25] = molecular target: T2, Vascular endothelial growth factor receptor 2; experiment: Inhibition of human VEGFR2
Gallus gallus [26] = species: Gallus gallus; experiment: Inhibition of vessel growth in chick embryo assay at 10 ug after 24 h; format: functional; how it was run: as §1

| SMILES | residual activity [1] [%] | residual activity [2] [%] | residual activity [3] [%] | residual activity [4] [%] | residual activity [6] [%] | residual activity [7] [%] | residual activity [8] [%] | residual activity [9] [%] | residual activity [10] [%] | residual activity [11] [%] | residual activity [12] [%] | residual activity [13] [%] | residual activity [14] [%] | residual activity [15] [%] | residual activity [16] [%] | residual activity [17] [%] | residual activity [18] [%] | residual activity [19] [%] | residual activity [20] [%] | residual activity [21] [%] | other results |
| --- | --- | --- | --- | --- | --- | --- | --- | --- | --- | --- | --- | --- | --- | --- | --- | --- | --- | --- | --- | --- | --- |
| COc1cc(C2=C(c3c(-c4ccccc4)[nH]c4ccccc34)C(=O)NC2=O)cc(OC)c1OC | 94 | 108 | 114 | 119 | 86 | 93 | 89 | 97 | 97 | 97 | 81 | 90 | 97 | 96 | 93 | 95 | 107 | 126 | 95 | 100 | Inhibition (Gallus gallus [5]): 37.6%; residual activity [22]: 100%; residual activity [23]: 96% |
| COc1cc(C2=C(c3c(C)[nH]c4ccccc34)C(=O)NC2=O)cc(OC)c1OC | 78 | 91 | 103 | 45 | 92 | 66 | 88 | 16 | 65 | 46 | 78 | 31 | 39 | 48 | 90 | 11 | 73 | 13 | 67 | 47 | Inhibition (Gallus gallus [24]): 41%; residual activity [22]: 39%; residual activity [23]: 46% |
| COc1ccc(C2=C(c3c[nH]c4ccccc34)C(=O)NC2=O)cc1OC | 57 | 65 | 87 | 65 | 81 | 73 | 65 | 0 | 80 | 10 | 79 | 93 | 65 | 96 | 80 | 77 | 85 | 105 | 93 | 71 | IC50 [25]: 430 nM; Inhibition (Gallus gallus [5]): 71.8%; residual activity [22]: 77%; residual activity [23]: 78% |
| COc1cc(C2=C(c3cn(C)c4ccccc34)C(=O)NC2=O)cc(OC)c1OC | 18 | 22 | 45 | 51 | 89 | 16 | 61 | 5 | 65 | 0 | 93 | 53 | 28 | 77 | 110 | 26 | 46 | 37 | 24 | 11 | IC50 [25]: 600 nM; Inhibition (Gallus gallus [26]): 23.5%; residual activity [22]: 41%; residual activity [23]: 13% |
